Here are results for four compounds from publication PMC7083616 (Science Advances, 2020).

The target in test [1] is T1, ~55-kDa band (TrxR1) in A549 cell lysates (Homo sapiens, UniProt Q16881).
T1 sequence (Q16881 1-499 isoform Q16881-5): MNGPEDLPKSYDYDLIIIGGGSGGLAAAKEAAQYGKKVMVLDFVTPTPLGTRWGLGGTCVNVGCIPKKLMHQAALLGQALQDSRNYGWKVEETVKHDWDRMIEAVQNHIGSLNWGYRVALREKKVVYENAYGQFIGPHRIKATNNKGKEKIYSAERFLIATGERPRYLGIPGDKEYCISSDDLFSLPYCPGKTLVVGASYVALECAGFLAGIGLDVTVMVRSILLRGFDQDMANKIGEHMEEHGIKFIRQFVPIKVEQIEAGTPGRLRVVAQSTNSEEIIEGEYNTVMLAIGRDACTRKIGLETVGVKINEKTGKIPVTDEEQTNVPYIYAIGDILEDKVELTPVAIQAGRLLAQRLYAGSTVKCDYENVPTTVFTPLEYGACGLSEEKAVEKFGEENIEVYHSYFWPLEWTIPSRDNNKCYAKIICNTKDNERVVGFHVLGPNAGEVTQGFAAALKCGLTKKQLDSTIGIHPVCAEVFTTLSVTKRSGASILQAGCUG
The test can be described thus: DG-8 competition assay in A549 cell lysates. The following applies: compound 0.5 to 50 μM 30 min, then DG-8 5 μM 30 min. Format: binding. In short, it runs like this:
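A549 lysate (30 μg) was preincubated with test compound (0.5 to 50 μM) for 30 min, then with the dansyl-tagged probe (5 μM) for 30 min. Samples in LDS buffer with 100 mM DTT were heated at 95°C for 5 min and run on 10% bis-tris gels. The ~55-kDa band was imaged by UV dansyl fluorescence.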

Test [2] deals with T2, TrxR1 (Homo sapiens, UniProt Q16881).
T2 sequence (Q16881 1-499 isoform Q16881-5): T1 sequence (Q16881 1-499 isoform Q16881-5)
The test is described as follows: Recombinant TrxR1 insulin reduction assay. The following applies: with NADPH, Trx1 used to reduce insulin. Format: biochemical. Put shortly: (§1)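 Test compound was preincubated for 75 min with 10 nM TrxR1 or 10 nM TrxR2, plus BSA (0.1 mg/ml) and 250 μM NADPH. Then 25 μM Trx1 (TrxR1) or Trx2 (TrxR2) and 160 μM insulin were added. NADPH consumption was followed at A340 for 20 min.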

Test [3] addresses TrxR2 (Homo sapiens, UniProt Q9NNW7). The test is described as follows: Recombinant TrxR2 insulin reduction assay. Format: biochemical. The following applies: with NADPH, Trx2 used to reduce insulin. In short, it runs like this: as §1
Test [4] has as its target T2, TrxR1. The test can be described thus: Cellular TrxR1 activity, Trx1-linked insulin end point assay. The class given is cell-based. The following applies: FaDu cells, 1 μM, 3 hours. In short, it runs like this: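 FaDu cells were seeded at 400,000 per well and treated 24 h later for 3 h at 37°C. Cells were lysed in modified RIPA buffer and protein measured by BCA. Lysate was incubated with 0.16 mM insulin, 0.33 mM NADPH and 16 μM Trx1 in TE buffer (pH 7.5) at 37°C for 0–90 min. Each time point was stopped with 7.2 M guanidine-HCl/2.5 mM DTNB and read at A412. Activity came from the A412 rise against a pure-enzyme standard curve; n = 3.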

In test [5] the test system is Nrf2. The test can be described thus: pTRAF reporter, Nrf2 transcriptional activity. Format: cell-based, human. The following applies: HEK293 cells, 1 μM, 24 hours. Put shortly: (§2)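 HEK293 cells were seeded at 20,000 per well on collagen I-coated plates. The next day, they were transfected overnight with 50 ng of the pTRAF-Nrf2/HIF/NFκB vector using Turbofect. Cells were then exposed for 24 h to 1 μM test compound. Positive controls were auranofin (1 μM) for Nrf2 and TNF-α (20 ng/ml) for NFκB. After 30 min Hoechst (40 ng/ml), per-well reporter fluorescence was quantified by high-content imaging.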

The subject of test [6] is NFκB. The test can be described thus: pTRAF reporter, NFκB transcriptional activity. Format: cell-based, human. The following applies: HEK293 cells, 1 μM, 24 hours. Put shortly: as §2
For test [7], the system named is STAT-driven luciferase expression. The test is described as follows: STAT-dependent luciferase in HEK293-shScramble and HEK293–shPrx1 + Prx2. Format: cell-based, human. The following applies: IL6 50 ng/ml + sIL6R 100 ng/ml.

Chain of TrxR2 (Q9NNW7 37-524, species assumed): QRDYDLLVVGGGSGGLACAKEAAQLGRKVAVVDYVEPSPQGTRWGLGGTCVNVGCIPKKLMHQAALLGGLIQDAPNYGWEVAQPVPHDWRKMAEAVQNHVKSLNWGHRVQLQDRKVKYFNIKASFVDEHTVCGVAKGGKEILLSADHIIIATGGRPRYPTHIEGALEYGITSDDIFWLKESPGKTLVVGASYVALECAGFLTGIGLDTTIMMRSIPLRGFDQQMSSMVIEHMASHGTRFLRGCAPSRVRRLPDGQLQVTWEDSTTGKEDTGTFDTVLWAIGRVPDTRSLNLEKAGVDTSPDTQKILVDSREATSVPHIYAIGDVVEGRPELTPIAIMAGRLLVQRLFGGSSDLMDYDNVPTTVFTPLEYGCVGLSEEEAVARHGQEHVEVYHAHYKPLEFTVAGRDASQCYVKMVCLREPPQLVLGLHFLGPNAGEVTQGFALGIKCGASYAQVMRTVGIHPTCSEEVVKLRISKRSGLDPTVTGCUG

On to `CC(=O)OC[C@H]1O[C@@H]([S-])[C@H](OC(C)=O)[C@@H](OC(C)=O)[C@@H]1OC(C)=O.CCP(CC)CC.[Au+]` [auranofin], for which the “competition with DG-8 for binding to the ~55-kDa band” value (from here on “competition with DG-8 for binding”) in test [1] was “potently outcompeted the probe”. Moreover, the “inhibition of recombinant TrxR1 activity” value in test [2] was “potently inhibited the activity of TrxR1”. Besides, in test [3], the “inhibition of recombinant TrxR2 activity” value is on record as “the only compound that inhibited TrxR2”.

Turning to `O=[N+]([O-])c1ccc2c(c1)S(=O)(=O)C=C2` [Stattic], the “competition with DG-8 for binding” value in test [1] is “could compete with DG-8 for binding”. For the same compound, the “inhibition of cellular TrxR1 activity” value in test [4] is given as “approximately 40%”. For the same compound, in test [2], the “inhibition of recombinant TrxR1 activity” value is on record as “potently inhibited the activity of TrxR1”. The Nrf2 activation entry in test [5] was “clearly triggered Nrf2 activation”. The NFκB activation entry in test [6] is reported as “little effect on NFκB activation”. In addition, the “luciferase inhibition in control versus Prx1 + Prx2 knockdown cells” value in test [7] is listed as “more potently inhibited luciferase expression in the control cells”.

As to `COc1ccc([N+](=O)[O-])c(S(=O)(=O)c2ccc(Cl)cc2)n1` [TRi-1], the “competition with DG-8 for binding” value in test [1] is on record as “potently outcompeted the probe”. In test [7], the “luciferase inhibition in control versus Prx1 + Prx2 knockdown cells” value is given as “more potently inhibited luciferase expression in the control cells”.

On to `CN(CC(=O)N(Cc1ccc(C2CCCCC2)cc1)c1ccc(C(=O)O)c(O)c1)S(=O)(=O)c1c(F)c(F)c(F)c(F)c1F` [BP1-102], for which the “competition with DG-8 for binding” value in test [1] is recorded as “not able to compete with the probe”. Moreover, the “effect on cellular TrxR1 activity” value in test [4] is given as “did not appreciably alter the TrxR1 activity”. Moreover, the “inhibition of recombinant TrxR1 activity” value in test [2] was “did not fully inhibit the enzymatic activity of TrxR1”. The Nrf2 activation entry in test [5] is on record as “did not activate Nrf2”.
